From ChEMBL document CHEMBL4028863, “Exploring Heme and Hemoglobin Binding Regions of Plasmodium Heme Detoxification Protein for New Antimalarial Discovery” (J Med Chem, 2017)
Active and inactive are the calls of the source. The calls are words filed in the database; no cut-off is given here.

Tests used:
[1] = tested on: Plasmodium falciparum; assay: Antiparasitic activity against late ring stage Plasmodium falciparum 3D7 infected in RBC at 50 to 100 uM after 60 hrs by ethidium bromide staining based flow cytometric analysis; assay type: functional
Procedure, shortened: (§1)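 P. falciparum 3D7 cultures synchronized with 5% sorbitol; assay set at late ring stage, 2% hematocrit, 1% parasitemia. Compounds added at 50 and 100 μM (screen) or 5−100 μM (dose series). Parasitemia read by flow cytometry after 60 h (methods: 48 h into next cycle): ethidium bromide 10 μg/mL, 20 min, 37 °C; FL2-positive fraction of 100000 cells, uninfected RBCs as control. Triplicates.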

[2] = tested on: Plasmodium falciparum; assay: Growth inhibition of late ring stage Plasmodium falciparum 3D7 infected in RBC after 60 hrs by e thidium bromidestaining based flow cytometric analysis; assay type: functional; procedure, shortened: as §1
[3] = Stability of the compound under freezing condition; assay type: physicochemical
[4] = biological target: T1, Heme ligase (Plasmodium falciparum (isolate 3D7), UniProt Q8IL04); assay: Binding affinity to Plasmodium falciparum 3D7 HDP assessed as equilibrium dissociation constant by SPR assay
T1 sequence (Q8IL04 whole entry): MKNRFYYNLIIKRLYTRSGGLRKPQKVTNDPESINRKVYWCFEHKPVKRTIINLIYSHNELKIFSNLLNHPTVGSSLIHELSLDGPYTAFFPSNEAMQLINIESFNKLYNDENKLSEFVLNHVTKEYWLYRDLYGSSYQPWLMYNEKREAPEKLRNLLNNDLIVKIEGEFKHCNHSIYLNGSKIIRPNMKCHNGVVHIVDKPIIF
Procedure, shortened: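 Recombinant Pf HDP immobilised (>9500 RU) on a CM5 chip from 10 mM sodium acetate pH 4.0, then ethanolamine-blocked. Ligand was diluted from a 10 mM DMSO stock to 200 μM (2% DMSO), and a concentration series was made in PBS pH 7.4 running buffer with 2% DMSO and 0.05% P20. Eight-point DMSO solvent correction, glycine pH 2.5 regeneration, 25 °C, kinetic fit.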

[5] = biological target: T2, Heme ligase (Plasmodium falciparum (isolate 3D7)) (UniProt Q8IL04)
T2 sequence (whole entry): T1 sequence (Q8IL04 whole entry)

[6] = biological target: T2, Heme ligase (Plasmodium falciparum (isolate 3D7)); details: Plasmodium falciparum 3D7; 50 uM
[7] = Inhibition of wild type Plasmodium falciparum HDP binding to hemoglobin at 0.5 to 100 uM preincubated for 30 min followed by HDP addition measured after 1 hr by ELISA
Procedure, shortened: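 ELISA competition: 400 ng hemoglobin preincubated with varying peptide concentrations for 30 min at 37 °C, then added to wells coated overnight at 4 °C with 200 ng recombinant PfHDP and blocked with 3% BSA. Detection with anti-Hb (1:500), then HRP anti-rabbit (1:5000) for 1 h, OPD substrate, absorbance 490 nm. Control peptide included.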

[8] = tested on: Plasmodium falciparum; assay: Antiplasmodial activity against late trophozoite stage of Plasmodium falciparum 3D7 infected in RBC assessed as gross deformaties in food vacuole at 50 to 100 uM after 12 hrs by giemsa staining based microscopic analysis; assay type: functional
Procedure, shortened: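 Sorbitol-synchronized 3D7 late-ring cultures at 2% hematocrit and 1% parasitemia were given peptide at 50−100 μM. After 12 h, at the late trophozoite stage, Giemsa-stained smears were examined by microscopy for food vacuole morphology.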

[9] = tested on: Heme; assay: Binding affinity to heme (unknown origin) at 20 uM by SORET assay
Procedure, shortened: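 Soret titration: 20 μM peptide in 100 mM sodium acetate pH 5.2; heme added in 3 μM increments. Spectrum recorded after each addition; change in absorbance at 400 nm plotted against heme concentration. Alanine-substituted peptide served as control.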

[10] = tested on: Heme; assay: Binding affinity to heme (unknown origin) assessed as reduction in heme to hemozoin conversion by Plasmodium falciparum HDP
Procedure, shortened: (§2)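 Heme-to-hemozoin conversion: heme (10 mM DMSO stock) at 300 μM with 0.5 μM recombinant PfHDP in 500 mM sodium acetate pH 5.2, 4 h at 37 °C. Stopped with SDS. Pellet washed in 2.5% SDS and in 50 mM bicarbonate pH 9.1 to strip free heme. Hemozoin dissolved in 0.1N NaOH/2.5% SDS, read at 405 nm. Triplicates.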

[11] = tested on: Heme; assay: Binding affinity to heme (unknown origin) assessed as reduction in heme to hemozoin conversion by Plasmodium falciparum HDP at 100 uM relative to control; parameters: scale not given: the % may be the effect or the level left; procedure, shortened: as §2

Molecule | Stability [3] | Activity [1] | growth inhibition (GI) [2] | further results
O=c1oc2ccccc2c2c1C(c1cccc([N+](=O)[O-])c1)c1c(c3ccccc3oc1=O)O2 |  | Active |  | 
NS(=O)(=O)c1cccc(-c2ccc(C3Nc4ccccc4-c4nc5ccccc5n43)o2)c1 (centres undefined) |  | Active |  | 
COc1ccc(Oc2ccc(C(F)(F)F)cc2NS(=O)(=O)c2cccc3nonc23)cc1 |  | Active |  | 
FC(F)(F)c1cccc(N2CCN(C3=Cc4ccccc4CC3)CC2)c1 | Stable | Active | Dose-dependent effect | IC50 ([2]; 3D7, 60 h): 59.6 µM; Kd [4]: 2.96 µM; Ka [5]: 3.37 ×10⁵ /M; inhibition [6]: 31%
H-LRNLLNNDLIVKIEGEFKH-OH |  |  |  | inhibition [7]: Active; Activity [8]: Active
Cc1ccc(Oc2ncccc2NC(=O)c2ccc3c(c2)OCCCO3)c2c1CCC2 | Unstable | Active | Dose-dependent effect | 
N#Cc1cc(Cc2ccc3c(ccc4ccccc43)c2C#N)cc2c1ccc1ccccc12 |  | Active |  | 
H-GEFKAAAASIYLNG-OH |  |  |  | Activity [9]: Active
O=[N+]([O-])c1ccc(N/N=C2/C(=C/c3cccc4ccccc34)CCc3ccccc32)c([N+](=O)[O-])c1 | Unstable | Active | Dose-dependent effect | 
C(=C1/c2ccccc2-c2c1ccc1ccccc21)/c1cc2c3c(cccc3c1)-c1ccccc1-2 |  | Active |  | 
Cc1cc(=O)oc2cc(NS(=O)(=O)c3cccc4nonc34)ccc12 |  | Active |  | 
H-MKCHNGVVHIVD-OH |  |  |  | Activity [9]: Active; Activity [10]: Dose-dependent effect; Activity [11]: > 75%
O=C(CCn1c(=O)oc2ccccc21)Nc1cc(C(F)(F)F)cc(C(F)(F)F)c1 |  | Active |  | 
H-LHRKNFLELGNENIDKL-OH |  |  |  | inhibition [7]: inactive
H-GEFKHCNHSIYLNG-OH |  |  |  | Activity [9]: Active; Activity [10]: Dose-dependent effect; Activity [11]: > 75%

More lines, main results first:

Stability [3] | Molecule | Activity [1] | growth inhibition (GI) [2] | further results
Unstable | O=C(c1cccs1)c1nn(-c2ccccc2)c2nc(=O)cc(-c3ccccc3)n12 | Active | Dose-dependent effect | 
Unstable | O=C(NNC(=O)C1c2ccccc2Oc2ccccc21)c1cccc(C(F)(F)F)c1 | Active | Dose-dependent effect | 
Unstable | Cc1ccc(-n2nnnc2SCc2nc(-c3cccc([N+](=O)[O-])c3)no2)c(C)c1 | Active | Dose-dependent effect | 
